This passage reports Activity results from ChEMBL document CHEMBL1152972, “Rearranged prenylated C6-C3 compounds and a highly oxygenated seco-prezizaane-type sesquiterpene from the stem bark of Illicium oligandrum” (2009).

Molecules are shown by their SMILES. The source made the active and inactive calls. The rule behind the calls is not given here.

In one test the test system is A2780. Nature of the test: Cytotoxicity against human A2780 cells. The format is functional, cell-based.
The test system of another test is BGC-823. Nature of the test: Cytotoxicity against human BGC823 cells. The format is functional, cell-based.
The subject of a further test is HCT-8. Put plainly: Cytotoxicity against human HCT8 cells. The format is functional, cell-based.
The test system of the next test is A549. Nature of the test: Cytotoxicity against human A549 cells. The format is functional, cell-based.
Test [1] in a line: Antiinflammatory activity in rat PMNC assessed as inhibition of platelet activating factor-induced beta-glucuronidase release at 10 uM treated 15 mins before PAF challenge. The format is functional. Further details: scale not given: the % may be the effect or the level left. The method in brief: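 Rat PMN suspension (2.5 × 10^6 cells/mL) preincubated with sample (stock 0.1 M in DMSO, diluted in RPMI-1640) 15 min at 37 °C, then cytochalasin B 5 min, then PAF; stopped on ice after 10 min. Supernatant incubated with phenolphthalein glucuronic acid in 0.1 M HOAc buffer pH 4.6, 37 °C, 18 h; NaOH added, A550 read; inhibitory ratio versus PAF and control wells; ginkgolide B reference.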

In the next test the test system is Bel-7402. Nature of the test: Cytotoxicity against human Bel7402 cells. The format is functional, cell-based.

With `C=CCC1=C[C@]2(O)C[C@@H](O)C(C)(C)[C@H](C1=O)C2=O` [ILLIOLIGANONE A], the outcome in the test with A2780, with BGC-823, with HCT-8, in the test on A549 and in the test on Bel-7402 was inactive. Also, the Activity in test [1] is reported as -7.7%.
With `C=CCC1=C[C@]2(O)C[C@H](C(C)(C)O)OC2=CC1=O`, the outcome with A2780, with BGC-823, in the test on HCT-8, in the test with A549 and with Bel-7402 was inactive. For the same molecule, the Activity in test [1] is 4.8%.
For the molecule `C=CC[C@]1(C[C@H](O)C(C)(C)O)C=C2OCOC2=CC1=O` [ILLIOLIGANONE C], the outcome in the test on A2780, in the test with BGC-823, in the test on HCT-8, in the test with A549 and in the test with Bel-7402 was inactive. Moreover, the Activity in test [1] came out at 20.1%.
`C=CC[C@@H]1C[C@]2(O)C[C@H](C(C)(C)O)OC2=CC1=O` [ILLIFUNONE C]: the result in the test with A2780, in the test with BGC-823, in the test on HCT-8, in the test on A549 and in the test with Bel-7402 was inactive. The Activity in test [1] is -9.4%.
Consider `C=CC[C@@]12C=C(C[C@H](O)C(C)(C)O)C(=O)C=C1OCO2` [ILLIOLIGANONE B], for which the outcome with A2780, in the test with BGC-823, in the test with HCT-8, in the test on A549 and in the test on Bel-7402 was inactive. For the same molecule, in test [1], the Activity amounted to 33.8%.
Turning to `C=CC[C@H]1C[C@]2(O)C[C@H](C(C)(C)O)OC2=CC1=O` [ILLIFUNONE D], the result in the test on A2780, in the test with BGC-823, in the test on HCT-8, in the test with A549 and with Bel-7402 was inactive. Besides, in test [1], the Activity was 18%.
For `C[C@@H]1CC[C@@]2(O)[C@]13C[C@@H](OC(=O)[C@@H]3O)[C@@]1(O)C(=O)OC[C@@]21C` [NEOMAJUCIN], the outcome with A2780, with BGC-823, with HCT-8, in the test on A549 and in the test on Bel-7402 was inactive. The Activity in test [1] worked out at 22.4%.
For the molecule `CO[C@]12OC[C@@]3(C)[C@@]4(O)CC[C@@H](COC(=O)c5ccccc5)[C@]4(C[C@@H](O1)[C@@]3(O)CO)[C@H]2O` [OLIGANDRIORTHOLACTONE], the outcome with A2780, with BGC-823, in the test with HCT-8, in the test with A549 and with Bel-7402 was inactive. Moreover, the Activity in test [1] was 15.8%.
